Bioassay records deposited in PubChem by several laboratories.
Hits are enriched below; roughly 4.8% of the tested compounds scored in any of these assays.
XBP1 UPR activ: activators of adaptive arm of unfolded protein response (XBP1); CHO-XBP1 luciferase reporter, IRE1-XBP1 UPR activation, luminescence; percent of tunicamycin response, DMSO as zero; 0.33% of 330,000 active; activation, % at 20 µM;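 active = versus positive control, 20 µM dose yields 30% or more activation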;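 also: 100% = tunicamycin at 10 µg/mL and 0% = DMSO only wells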
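Material: CHO-XBP1 cells stably carrying IRE1-XBP1-driven luciferase reporter / Amount: 1000 cells per well / Compound: 20 µM, 1% DMSO / Times: 6 h treatment, 37 °C / Detection: luciferase luminescence / Measure: % activation of reporter signal versus tunicamycin and DMSO controls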
Beta apoptosis: beta cell apoptosis inhibition. INS-1E cytokine-induced death, ATP luminescence, 48 h; percent of positive-control rescue, neutral wells zero. protection from apoptosis, % (no concentration beside the values). 0.8% of 300,000 active. AID 435005;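 active = Every replicate reaches about 75%, or at least half do and their mean reaches it too, limit read from the data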;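 also: 0% = cytokine-treated negative control wells and 100% = positive control rescue; higher means more ATP so stronger rescue from cytokine killing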
CSC inhib: blocks cancer stem cells. cancer stem cell-like cells viability, luminescence. inhibition, % at 7.5 µM. 1.1% of 300,000 active. AID 2717; in the data active = inhibition above about 75%; tested in HMLE shEcad cells
SKKanGAS inh: inhibitors of SKKanGAS S. pyogenes growth in kanamycin (SK-promoter or general growth effect). AID 1662. BacTiter-Glo, 6 h. inhibition, % at 7.5 µM. 1.3% of 300,000 active;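 active = mean replicate score, as percent of positive control median, at least 50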;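 also: strain carries kanamycin resistance gene driven by streptokinase promoter and grows in 40 µg/ml kanamycin; loss of luminescence reflects streptokinase promoter inhibition or plain growth inhibition; 0% = median of DMSO wells and 100% = positive control at its reference dose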
Mdm2 MdmX PPI: inhibitors of human Mdm2/MdmX interaction. O15151+Q00987. SaOS-2 split-luciferase Mdm2/MdmX complementation, luminescence. inhibition, % at 8 µM. 3% of 330,000 active;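 active = inhibition of at least 50% at 8 µM in the primary screen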
Target sequence (O15151 whole entry, looked up): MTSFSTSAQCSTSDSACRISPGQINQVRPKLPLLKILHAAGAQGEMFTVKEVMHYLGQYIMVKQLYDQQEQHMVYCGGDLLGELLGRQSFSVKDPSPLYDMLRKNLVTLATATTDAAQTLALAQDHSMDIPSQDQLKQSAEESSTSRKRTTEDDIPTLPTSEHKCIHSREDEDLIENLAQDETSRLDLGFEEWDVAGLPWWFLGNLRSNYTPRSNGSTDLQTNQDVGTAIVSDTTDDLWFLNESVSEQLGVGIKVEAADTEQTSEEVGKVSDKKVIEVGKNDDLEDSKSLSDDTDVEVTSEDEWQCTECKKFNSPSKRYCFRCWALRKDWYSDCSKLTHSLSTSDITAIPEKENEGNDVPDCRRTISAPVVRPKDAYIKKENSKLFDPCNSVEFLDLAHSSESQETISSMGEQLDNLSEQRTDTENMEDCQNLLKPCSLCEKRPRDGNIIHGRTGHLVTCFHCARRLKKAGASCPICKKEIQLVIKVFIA
Target sequence (Q00987 whole entry, looked up): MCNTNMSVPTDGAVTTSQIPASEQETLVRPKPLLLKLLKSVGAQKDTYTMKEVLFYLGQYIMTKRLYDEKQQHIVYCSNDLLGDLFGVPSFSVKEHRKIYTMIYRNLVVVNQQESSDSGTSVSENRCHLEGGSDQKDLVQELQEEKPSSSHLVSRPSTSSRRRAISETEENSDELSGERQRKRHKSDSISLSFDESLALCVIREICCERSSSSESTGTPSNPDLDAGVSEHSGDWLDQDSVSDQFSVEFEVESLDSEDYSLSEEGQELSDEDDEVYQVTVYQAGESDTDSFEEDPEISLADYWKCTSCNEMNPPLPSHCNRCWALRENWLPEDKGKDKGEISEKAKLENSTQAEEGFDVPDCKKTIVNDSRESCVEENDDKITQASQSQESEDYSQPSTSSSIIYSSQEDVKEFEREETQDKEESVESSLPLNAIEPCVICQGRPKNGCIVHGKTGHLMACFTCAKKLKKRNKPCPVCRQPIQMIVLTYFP
UPR CHOP act: activators of apoptotic arm of unfolded protein response (CHOP) | activation, % at 10 µM | CHO-CHOP luciferase reporter, UPR activation, luminescence; percent of tunicamycin response over DMSO baseline | 0.34% of 330,000 active | AID 449763;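 active = at 10 µM dose, activation of 40% or more, normalized to positive control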;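 also: 100% = tunicamycin at 10 µg/mL and 0% = DMSO alone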
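Assay system: CHO-CHOP cells, stable luciferase reporter of PERK-eIF2a-CHOP signalling / Buffer or medium: F12 plus 10% serum / Compound dosing: one dose, 10 µM in 0.5% DMSO / Times: 6 h compound treatment, 37 °C / Technique: luciferase luminescence / Read-out: % reporter activation, DMSO baseline versus tunicamycin full activation / Benchmarks: tunicamycin and DMSO controls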
Mdm2-MdmX conf: confirmation of human Mdm2/MdmX interaction inhibitors. inhibition, % at 8 µM. shares compounds with Mdm2 MdmX PPI. AID 489028. Mdm2-MdmX binding, luminescent assay. 55% of 10,000 active; in the data active = inhibition above about 40%
Full FLuc ctr: counter-screen for Mdm2/MdmX inhibitors: full-length luciferase; AID 504607; SaOS-2 full-length luciferase counterscreen, luminescence; 77% of 6,200 active; inhibition, % at 8 µM; shares compounds with Mdm2 MdmX PPI;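 active = mean inhibition at 8 µM reaching about 37%, which flags the compound as non-specific, limit read from the data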;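 also: p53-null SaOS-2 cells with luciferase driven by a doxycycline-inducible promoter; compound on cells about two nights before reading with doxycycline added after day one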
* hit, by the source's call; x = not tested or not shown.

SMILES	XBP1 UPR activ	Beta apoptosis	CSC inhib	SKKanGAS inh	Mdm2 MdmX PPI	UPR CHOP act	Mdm2-MdmX conf	Full FLuc ctr
CN(C)C1=NC(N(C)C)=NP(N(C)C)(N(C)C)=N1	-2.1	-4.4	-3.5	4.3	7.3	0.0	x	x
Cc1ccccc1C(O)(Cc1ccccc1)C1CN2CCC1CC2 (stereo not given)	-0.1	-15.6	29.2	-0.8	53.8*	2.0	61.1*	69.1*
Cc1ccc(C(O)(c2ccc(C)c(C)c2)C2CN3CCC2CC3)cc1C (stereo not given)	-0.9	15.6	1.8	8.7	61.0*	2.7	43.7*	74.0*
C(CCc1nn[nH]n1)CCc1nn[nH]n1	1.9	x	-1.7	3.2	-2.1	-1.5	x	x
Cc1ccccc1CN1CCN(C(=O)Cc2ccccc2)CC1	-2.1	x	-2.7	0.7	-11.0	0.1	x	x
O=c1[nH]c(O)c(N=Nc2ccc3c(c2)OCCO3)c(=O)[nH]1	-6.7	5.4	10.5	-2.6	57.9*	-7.8	67.5*	78.0*
COc1ccc(CNCCc2cccc(F)c2)c2ccccc12	-2.3	x	x	1.7	42.2	0.9	x	x
C/C=C(\C)C(=O)N[C@@H](c1ccccc1)[C@@H](O)C(=O)O[C@H]1C[C@@]2(O)[C@@H](OC(=O)c3ccccc3)C3[C@](C)(C(=O)[C@H](OC(C)=O)C(=C1C)C2(C)C)[C@H](O)C[C@H]1OC[C@@]31OC(C)=O (stereo not given in full)	-1.7	4.5	-10.8	9.0	40.0	1.6	x	x
O=c1[nH]c(=S)[nH]c(O)c1N=Nc1ccc(OC(F)F)cc1	2.7	19.1	7.6	-0.4	3.6	0.5	x	x
CC(=O)NC1C(OC(=O)Cc2ccccc2)OC(COC(C)=O)C(OC(C)=O)C1OC(C)=O (stereo not given)	-0.5	-1.9	11.1	-4.6	8.1	0.4	x	x
Cc1ncc2n1-c1ccc(Cl)cc1C(c1ccccc1F)=NC2	0.7	x	x	x	51.1*	1.4	13.8	x
COC(=O)C[C@]1(C(=O)OC)CN(C#N)N(c2ccc(Cl)cc2)C12c1ccccc1-c1ccccc12	-7.2	111.6*	0.3	-27.9	98.6*	-10.3	7.0	x
O=C(Cc1ccccc1)OCC(=O)N1CCN(S(=O)(=O)c2ccc(Cl)cc2)CC1	0.7	-5.4	-7.8	2.3	-2.4	-0.2	x	x
CCCCCOc1ccc(C)cc1CN(CCCl)CCCl	-1.1	x	-7.7	-7.7	-13.2	9.0	x	x
COC(=O)[C@@H]1[C@@H](C(=O)OC)C2(c3ccccc3-c3ccccc32)N(c2ccc(Cl)cc2)N1C#N	-6.6	49.8	-10.3	0.4	100.6*	-10.3	18.2	x
CCC(C)C(=O)N[C@@H](c1ccccc1)[C@@H](O)C(=O)O[C@H]1C[C@@]2(O)[C@@H](OC(=O)c3ccccc3)C3[C@](C)(C(=O)[C@H](OC(C)=O)C(=C1C)C2(C)C)[C@@H](O)C[C@H]1OC[C@@]31OC(C)=O (stereo not given in full)	0.0	14.9	53.3	3.8	62.4*	0.8	66.1*	39.2*
CC(C)(C)c1cc(C=C(C#N)C#N)cc(C(C)(C)C)c1O	-5.7	117.1*	80.6*	x	96.1*	22.3	94.4*	11.8
C[N+]12CCC(CC1)C(C(O)(c1cccc(Cl)c1)c1cccc(Cl)c1)C2 (stereo not given)	0.3	-1.9	-5.1	-3.5	3.1	-0.5	x	x
NCCc1ccc(OCc2ccccc2)c(OCc2ccccc2)c1	28.6	8.7	106.2*	x	92.4*	4.8	24.1	x
CCCCCn1c(=O)c(C(=O)NCc2ccncc2)c(O)c2ccccc21	6.0	16.4	23.3	78.0*	51.4*	-1.2	12.8	x
Cn1c(NN=O)nc2ccccc21	12.1	100.3*	114.9*	56.3*	59.1*	20.6	82.5*	35.8
CCCCn1c(=O)c(C(=O)NCc2ccc(Cl)cc2)c(O)c2ccccc21	-4.9	x	75.9*	24.9	51.8*	0.7	13.9	x
